The record followed here is ChEMBL document CHEMBL5357066, “Development of Novel Membrane Disrupting Lipoguanidine Compounds Sensitizing Gram-Negative Bacteria to Antibiotics” (ACS Med Chem Lett, 2024).

Assay [1] has as its system Klebsiella pneumoniae. As to the kind of experiment: Synergistic antibacterial activity against Klebsiella pneumoniae NCTC 13368 assessed as rifampicin MIC at 30 microg/ml incubated for overnight by microbroth dilution checkerboard assay. Type of assay: functional. The conditions noted are these: dose 30 µg/ml.
Assay [2] concerns Klebsiella pneumoniae. As to the kind of experiment: Synergistic antibacterial activity against Klebsiella pneumoniae M6 assessed as rifampicin MIC at 30 microg/ml incubated for overnight by microbroth dilution checkerboard assay. The class given is functional. The conditions noted are these: dose 30 µg/ml. Background: Broth dilution looks for growth in wells or tubes with falling amounts of substance.

Assay [3] deals with Acinetobacter baumannii. As to the kind of experiment: Synergistic antibacterial activity against Acinetobacter baumannii AYE assessed as rifampicin MIC at 30 microg/ml incubated for overnight by microbroth dilution checkerboard assay. The class given is functional. The conditions noted are these: dose 30 µg/ml.
The test system of assay [4] is Acinetobacter baumannii. Kind of assay: Synergistic antibacterial activity against Acinetobacter baumannii ATCC 17978 assessed as rifampicin MIC at 30 microg/ml incubated for overnight by microbroth dilution checkerboard assay. To be noted: dose 30 µg/ml. The class given is functional.
In assay [5] the test system is Pseudomonas aeruginosa. As to the kind of experiment: Synergistic antibacterial activity against Pseudomonas aeruginosa PAO1 assessed as rifampicin MIC at 30 microg/ml incubated for overnight by microbroth dilution checkerboard assay. The class given is functional. To be noted: dose 30 µg/ml. The method, boiled down: (§1)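 Fixed-concentration combination MIC in TSB. The first agent was set in a two-fold dilution series (100 µL/well), then 50 µL/well of the second agent at a fixed concentration was added; PMBN was fixed at 30 µg/mL. Bacteria at OD 0.02 (50 µL) went into 150 µL of compounds, overnight at 37 °C. MIC was the lowest concentration without visible growth (<0.1 OD600).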

The test system of assay [6] is Pseudomonas aeruginosa. Kind of assay: Synergistic antibacterial activity against Pseudomonas aeruginosa NCTC 13437 assessed as rifampicin MIC at 30 microg/ml incubated for overnight by microbroth dilution checkerboard assay. Type of assay: functional. To be noted: dose 30 µg/ml. The method, boiled down:
as §1

In assay [7] the test system is Escherichia coli. Kind of assay: Synergistic antibacterial activity against Escherichia coli NCTC 12923 assessed as rifampicin MIC at 30 microg/ml incubated for overnight by microbroth dilution checkerboard assay. Type of assay: functional. The conditions noted are these: dose 30 µg/ml.
Assay [8] deals with Pseudomonas aeruginosa. Kind of assay: Antibacterial activity against Pseudomonas aeruginosa NCTC 13437 assessed as bacterial growth inhibition incubated for overnight by microbroth dilution method. Type of assay: functional. The method, boiled down: (§2)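 Broth microdilution in Tryptic Soy Broth. DMSO stocks were diluted in TSB as 2-fold series. Overnight TSB cultures were back-diluted to OD 0.01 and mixed 1:1 with compound. Incubation was overnight at 37 °C. MIC was the lowest concentration without visible growth (<0.1 OD600). DMSO vehicle was checked at equivalent concentrations.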

The subject of assay [9] is Acinetobacter baumannii. Kind of assay: Antibacterial activity against Acinetobacter baumannii AYE assessed as bacterial growth inhibition incubated for overnight by microbroth dilution method. Type of assay: functional. Put shortly: as §2
Assay [10] deals with Acinetobacter baumannii. As to the kind of experiment: Antibacterial activity against Acinetobacter baumannii ATCC 17978 assessed as bacterial growth inhibition incubated for overnight by microbroth dilution method. The class given is functional. The method, boiled down: as §2
Assay [11] has as its system Pseudomonas aeruginosa. Kind of assay: Antibacterial activity against Pseudomonas aeruginosa PAO1 assessed as bacterial growth inhibition incubated for overnight by microbroth dilution method. The class given is functional. Put shortly: as §2
Assay [12] has as its system Escherichia coli. Kind of assay: Antibacterial activity against Escherichia coli NCTC 12923 assessed as bacterial growth inhibition incubated for overnight by microbroth dilution method. The class given is functional. The method, boiled down: as §2
Assay [13] concerns Klebsiella pneumoniae. As to the kind of experiment: Synergistic antibacterial activity against Klebsiella pneumoniae NCTC 13368 assessed as rifampicin MIC at <=0.25 times MIC incubated for overnight by microbroth dilution checkerboard assay. The class given is functional. The method, boiled down:
(§3)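 Checkerboard microdilution under MIC conditions (TSB, overnight, 37 °C). Two-fold series of each agent were combined on one plate before bacteria were added, and single-agent MICs were measured on the same plate. FIC = sum of combination MIC/alone MIC for each agent, taken from the most synergistic well. Three independent repeats, mean ± SD. ≤0.5 was taken as strong synergy and 0.5–<1 as weak.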

Assay [14] deals with Klebsiella pneumoniae. As to the kind of experiment: Synergistic antibacterial activity against […] Klebsiella pneumoniae M6 assessed as rifampicin MIC at <=0.25 times MIC incubated for overnight by microbroth dilution checkerboard assay. The class given is functional. Put shortly: (§4)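 Checkerboard run under the MIC conditions (TSB, overnight, 37 °C). Antibiotic and lipoguanidine 2-fold series were combined on one plate before bacteria were added. Growth/no-growth was scored as for the MIC (<0.1 OD600). Single-agent MICs were measured on the same plates. Three independent repeats were done.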

Assay [15] deals with Acinetobacter baumannii. Kind of assay: Synergistic antibacterial activity against Acinetobacter baumannii AYE assessed as rifampicin MIC at <=0.25 times MIC incubated for overnight by microbroth dilution checkerboard assay. The class given is functional. Put shortly:
as §3

Assay [16] has as its system Acinetobacter baumannii. Kind of assay: Synergistic antibacterial activity against Acinetobacter baumannii ATCC 17978 assessed as rifampicin MIC at <=0.25 times MIC incubated for overnight by microbroth dilution checkerboard assay. The class given is functional. Put shortly:
as §3

The test system of assay [17] is Pseudomonas aeruginosa. Kind of assay: Synergistic antibacterial activity against Pseudomonas aeruginosa PAO1 assessed as rifampicin MIC at <=0.25 times MIC incubated for overnight by microbroth dilution checkerboard assay. Type of assay: functional. The method, boiled down: (§5)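 Checkerboard microdilution in Tryptic Soy Broth, run like the MIC assay. Overnight TSB cultures were back-diluted to OD 0.01 and added 1:1 to the combined two-fold series of both agents, then incubated overnight at 37 °C. Growth/no-growth was called at <0.1 OD600. MICs alone were read on the same plates. FIC index came from the most synergistic well; three independent repeats, mean ± SD.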

Assay [18] concerns Pseudomonas aeruginosa. As to the kind of experiment: Synergistic antibacterial activity against Pseudomonas aeruginosa NCTC 13437 assessed as rifampicin MIC at <=0.25 times MIC incubated for overnight by microbroth dilution checkerboard assay. The class given is functional. The method, boiled down: as §5
Assay [19] concerns Escherichia coli. As to the kind of experiment: Synergistic antibacterial activity against Escherichia coli NCTC 12923 assessed as rifampicin MIC at <=0.25 times MIC incubated for overnight by microbroth dilution checkerboard assay. The class given is functional. The method, boiled down:
as §3

For assay [20], the system named is Klebsiella pneumoniae. As to the kind of experiment: Synergistic antibacterial activity against Klebsiella pneumoniae NCTC 13368 assessed as fold change in rifampicin MIC at <=0.25 times MIC incubated for overnight by microbroth dilution checkerboard assay relative to rifampicin alone. The class given is functional. The method, boiled down:
as §4

In assay [21] the test system is Klebsiella pneumoniae. As to the kind of experiment: Synergistic antibacterial activity against […] Klebsiella pneumoniae M6 assessed as fold change in rifampicin MIC at <=0.25 times MIC incubated for overnight by microbroth dilution checkerboard assay relative to rifampicin alone. The class given is functional. Put shortly:
as §4

In assay [22] the test system is Acinetobacter baumannii. Kind of assay: Synergistic antibacterial activity against Acinetobacter baumannii AYE assessed as fold change in rifampicin MIC at <=0.25 times MIC incubated for overnight by microbroth dilution checkerboard assay relative to rifampicin alone. Type of assay: functional. Put shortly: as §3
For assay [23], the system named is Acinetobacter baumannii. Kind of assay: Synergistic antibacterial activity against Acinetobacter baumannii ATCC 17978 assessed as fold change in rifampicin MIC at <=0.25 times MIC incubated for overnight by microbroth dilution checkerboard assay relative to rifampicin alone. Type of assay: functional. The method, boiled down: as §3
Assay [24] has as its system Pseudomonas aeruginosa. As to the kind of experiment: Synergistic antibacterial activity against Pseudomonas aeruginosa PAO1 assessed as fold change in rifampicin MIC at <=0.25 times MIC incubated for overnight by microbroth dilution checkerboard assay relative to rifampicin alone. Type of assay: functional. The method, boiled down:
as §5

The subject of assay [25] is Pseudomonas aeruginosa. As to the kind of experiment: Synergistic antibacterial activity against Pseudomonas aeruginosa NCTC 13437 assessed as fold change in rifampicin MIC at <=0.25 times MIC incubated for overnight by microbroth dilution checkerboard assay relative to rifampicin alone. The class given is functional. Put shortly: as §5
The test system of assay [26] is Escherichia coli. As to the kind of experiment: Synergistic antibacterial activity against Escherichia coli NCTC 12923 assessed as fold change in rifampicin MIC at <=0.25 times MIC incubated for overnight by microbroth dilution checkerboard assay relative to rifampicin alone. The class given is functional. Put shortly: as §3
Assay [27] concerns Klebsiella pneumoniae. Kind of assay: Antibacterial activity against Klebsiella pneumoniae M6 assessed as bacterial growth inhibition incubated for overnight by microbroth dilution method.
Assay [28] has as its system Klebsiella pneumoniae. As to the kind of experiment: Antibacterial activity against ESBL Klebsiella pneumoniae NCTC 13368 assessed as bacterial growth inhibition incubated for overnight by microbroth dilution method.

SMILES strings stand for the structures.

Consider `CC(C)C[C@@H]1NC(=O)[C@@H](Cc2ccccc2)NC(=O)[C@H](CCN)NC(=O)[C@@H](NC(=O)[C@H](CCN)NC(=O)[C@@H](N)[C@@H](C)O)CCNC(=O)[C@H]([C@@H](C)O)NC(=O)[C@@H](CCN)NC(=O)[C@H](CCN)NC1=O`, for which the MIC (commonly the least concentration at which growth counts as inhibited) is 1 µg/mL in [1]; 0.5 µg/mL in assay [2]; 0.25 µg/mL in assay [3]; at most 0.125 µg/mL in [4]; at most 0.125 µg/mL in [5]; at most 0.125 µg/mL in assay [6]. Moreover, the minimal inhibitory concentration (MIC) in assay [7] is at most 0.125 µg/mL.

On to `NCCCCN=C(N)N` [AGMATINE], for which the minimal inhibitory concentration (MIC) was over 128 µg/mL in assay [8]; over 128 µg/mL in assay [9]; over 128 µg/mL in assay [10]; over 128 µg/mL in assay [11]; over 128 µg/mL in assay [12]; 32 µg/mL in assay [13]. In addition, the MIC in assay [14] stood at 32 µg/mL; in [15] it was 16 µg/mL; in assay [16] it was 4 µg/mL; in [17], 32 µg/mL; in assay [18], 32 µg/mL; in [19], 32 µg/mL. Moreover, the MIC in assay [27] and in [28] was over 128 µg/mL each time. Further, the “fold change (FC)” value in assay [20], in assay [21], in assay [22], in assay [23], in assay [24] and in assay [25] was 0 throughout. The “fold change (FC)” value in assay [26] stood at 0.
